Screening results (PubChem)
Most compounds without a hit are left out; they make up all but 1.5% or so of the library.
aDG glyco up: activators of alpha-DG glycosylation, primary screen, uHTS, Pro5-aDG cells, AlphaScreen; alpha-DG glycosylation AlphaScreen (IIH6); 0% Pro5, 100% B10-LARGE cell signal; activation, % at 10 µM; hit rate 0.22% among 360,000;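 active = activation of at least 8% versus controls, or a plate z-score of at least 8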;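 note: Pro5 are CHO cells carrying HIG-tagged alpha-DG that lacks glycosylation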
HNF4A DNA FP: change in binding of human HNF4A to DNA, primary screen, biochemical, fluorescence polarization, FITC-DNA | Hepatocyte nuclear factor 4-alpha (Homo sapiens), P41235 | 1 h | activity change, % at 10 µM | hit rate 0.3% among 360,000; in the data active = activity change above about 30%, passing the limit was not always enough
NR1D1 modulator: modulators of Rev-erb alpha DNA binding, primary screen, biochemical, FITC-DNA, fluorescence polarization, uHTS. Nuclear receptor subfamily 1 group D member 1 (Homo sapiens), P20393. Rev-erbα–FITC-DNA binding, 90 min. activity, % at 10 µM. hit rate 0.79% among 370,000;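 active = activity above about 14%, limit read from the data; passing the limit was not always enough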
CSN deneddyl inh: inhibitors of CSN-mediated cullin deneddylation, primary screen, biochemical, fluorescence polarization, uHTS | inhibition, % at 12.5 µM | hit rate 0.38% among 360,000 | Purified CSN, SCF-Nedd8-OG deneddylation;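 active = pattern-corrected inhibition above about 35%, with an unprinted fluorescence ratio check between 0.5 and 1.5, limit read from the data, passing the limit was not always enough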
Target sequence (Q92905 whole entry, looked up, one chain of several): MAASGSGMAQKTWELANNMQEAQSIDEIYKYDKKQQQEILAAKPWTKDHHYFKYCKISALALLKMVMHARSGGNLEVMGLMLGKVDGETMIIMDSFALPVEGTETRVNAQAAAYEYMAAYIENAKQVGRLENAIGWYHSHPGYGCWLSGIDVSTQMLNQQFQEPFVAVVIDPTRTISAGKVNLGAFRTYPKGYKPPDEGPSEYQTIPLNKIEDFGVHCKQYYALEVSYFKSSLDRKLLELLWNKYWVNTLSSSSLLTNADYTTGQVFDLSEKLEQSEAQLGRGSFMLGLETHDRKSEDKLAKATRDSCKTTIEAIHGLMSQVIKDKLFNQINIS
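Test system: Human Csn5 produced in HEK293T cells | Compound: 12.5 µM single point | Times: 90 min, room temperature | Signal: Fluorescence polarization readout | Read-out basis: % inhibition of substrate cleavage by Csn5 | Controls: no-enzyme wells high, enzyme-with-substrate wells low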
Rev-erbA confirm: modulators of Rev-erb alpha DNA binding, confirmation, biochemical, FITC-DNA, fluorescence polarization, single point | shares compounds with NR1D1 modulator | hit rate 61% among 3,000 | activation, % at 25 µM | 90 min;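 active = activation at or above a set limit, or at least 3 SD above the negative control mean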
RORg DNA counter: modulation of RORgamma DNA binding, dose response, counter-screen for Rev-erb alpha modulator project, biochemical, fluorescence polarization, FITC-DNA; hit rate 8% among 910; purified RORgamma protein-FITC-DNA binding; IC50, µM; shares compounds with NR1D1 modulator;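 active = Compounds whose fitted half-maximal concentration for disrupting protein-DNA binding is below 10 micromolar; the record names Rev-erb in its text, so the target is in doubt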
Of the large screens only hits and unclear results are named; the others gave an inactive call (follow-up assays come after a bar, where shown); ! = not active in a repeat.

COc1ccc(NC(=O)c2sc3ncnc(N4CCN(c5ccccn5)CC4)c3c2C)cc1Cl	NR1D1 modulator 28 | Rev-erbA confirm 20
CCCCCCCCCCCCOC(=O)CS(=O)(=O)O	none (no result: aDG glyco up, HNF4A DNA FP, CSN deneddyl inh)
CCC(=O)c1cn(CC(=O)Nc2cccc(C)c2)c2ccccc12	NR1D1 modulator 52 | Rev-erbA confirm 45 | RORg DNA counter inactive
COCc1cn(-c2ccc3c(c2)[C@@]2(CC(=O)N(C)C2c2ccccc2)C(=O)N3CC(C)C)nn1 (stereo partly drawn)	none (no result: aDG glyco up, HNF4A DNA FP, CSN deneddyl inh)
Cc1noc(C)c1CSCC(=O)N1CCN(c2ccc(F)cc2)CC1	none
O=c1oc2ccccc2n1CSc1nc2ccccc2s1	NR1D1 modulator 18 | Rev-erbA confirm 20
COC(=O)[C@H](CC(C)C)N1Cc2nnn(Cc3ccccc3)c2-c2ccccc2S1(=O)=O	none (no result: aDG glyco up, HNF4A DNA FP, CSN deneddyl inh)
CCOC(=O)c1c(C)c(C#N)c2c3ccccc3ccn12	NR1D1 modulator 58 | Rev-erbA confirm 17
COc1cccc2c1C(=O)c1c(O)c3c(c(O)c1C2=O)C[C@@](O)(C(C)=O)C[C@@H]3O[C@H]1C[C@H](N)[C@H](O)[C@H](C)O1	NR1D1 modulator 28! | Rev-erbA confirm inactive
O=C(Cc1cccc2ccccc12)Nc1ccc(-c2cc3ccccc3oc2=O)cc1	NR1D1 modulator 27 | Rev-erbA confirm inactive
CCN(CC)c1ccc2cc(S(=O)(=O)c3ccc(Cl)cc3)c(=O)oc2c1	NR1D1 modulator 17 | Rev-erbA confirm 19
CC1=Nc2ccccc2/C1=C\c1nc(-c2ccc(C(F)(F)F)cc2)oc1O	none
Cc1cc(OC(C)C(=O)NCc2cccnc2)c2c(C)c(Cc3ccccc3)c(=O)oc2c1 (stereo not drawn)	NR1D1 modulator 107 | Rev-erbA confirm 104 | RORg DNA counter inactive
Cc1ccc(NC(=S)NNC(=O)CSc2nnc(SCc3cccc4ccccc34)s2)cc1	none (no result: aDG glyco up, HNF4A DNA FP, CSN deneddyl inh)
N/C(=N\OC(=O)COc1ccc(Cl)cc1Cl)c1ccccn1	none
O=S(=O)(c1ccccc1)N1CCN(Cc2ccccc2)c2ccccc21	NR1D1 modulator 25 | Rev-erbA confirm 17
CCc1ccc2cc(C)cnc2n1	none
C=CCOC(=O)C1=C(C)N=c2sc(=C3C(=O)N(CC(=O)O)c4ccccc43)c(=O)n2C1c1ccc(OC)cc1 (stereo not drawn)	none (no result: aDG glyco up, HNF4A DNA FP, CSN deneddyl inh)
COc1ccc(NC(=O)CCc2nnc3ccc(NCc4ccco4)nn23)cc1	none
COC(=O)[C@]12C[C@H](CC(=O)NCCC(C)C)C(=O)N(CCC3=CCCCC3)C1=C[C@H](C(C)C)O[C@@H]2C1CC1	none (no result: aDG glyco up, HNF4A DNA FP, CSN deneddyl inh)
O=C(Cn1cc(C(F)(F)F)cc(Cl)c1=O)Nc1cc(Cl)cc(Cl)c1	NR1D1 modulator 59 | Rev-erbA confirm 27
CCOc1ccc2nc(N/C(N)=N/C(=S)Nc3cccc(C)c3)nc(C)c2c1	NR1D1 modulator 35 | Rev-erbA confirm 37 | RORg DNA counter inactive
Cc1ccc(C(=O)NC(=S)Nc2ccc(-c3cc4ccccc4oc3=O)cc2)c(C)c1	NR1D1 modulator 68 | Rev-erbA confirm 18
CCc1nc2c(c(SC)nn2-c2ccccc2)c(N)c1C(=O)OC	NR1D1 modulator 26 | Rev-erbA confirm inactive
COCCCNc1nc2c(-c3ccc(C)cc3)nnn2c2ccccc12	NR1D1 modulator 65 | Rev-erbA confirm 35 | RORg DNA counter inactive
COc1nc2c(C)cccc2cc1-c1noc(-c2ccco2)n1	NR1D1 modulator 20 | Rev-erbA confirm inactive
CCN(C[C@H]1[C@@H](c2ccc(C3=CCCC3)cc2)[C@H](CO)N1c1nc(C)c(C)s1)S(=O)(=O)c1ccccc1[N+](=O)[O-]	none (no result: aDG glyco up, HNF4A DNA FP, CSN deneddyl inh)
Cc1ccc(NC(=S)/N=C(\N)Nc2nc(C)c3cc(C)c(C)cc3n2)cc1C	NR1D1 modulator 27 | Rev-erbA confirm inactive
Cc1cc(-c2ccccc2)nc2oc3c(c12)NC(=O)CN(c1ccccc1)C3=O	NR1D1 modulator 23 | Rev-erbA confirm 35 | RORg DNA counter 1.1
Cc1c(C(=O)NC2CCCCC2)sc2ncnc(N3CCN(c4ccccc4)CC3)c12	NR1D1 modulator 39 | Rev-erbA confirm inactive
Cc1ccc(S(=O)(=O)NCCC(=O)NCc2ccccn2)cc1	none
Cc1ccc(-n2c(SCC(=O)Nc3ccccc3-c3ccccc3)nnc2-c2ccccc2)cc1	none (no result: aDG glyco up, HNF4A DNA FP, CSN deneddyl inh)
O=C(c1ccc(C#Cc2ccccc2)cc1)N1CCC(O)CC1	none (no result: aDG glyco up, HNF4A DNA FP, CSN deneddyl inh)
COc1cc(NC(=O)c2ccccc2)c(C)cc1NC(=O)CSc1nnc(-c2ccccc2F)n1-c1ccc(C)cc1	none (no result: aDG glyco up, HNF4A DNA FP, CSN deneddyl inh)
CC(=O)c1ccc(N2CCN(c3ccc4cc(S(=O)(=O)N5CCC(C)CC5)ccc4n3)CC2)cc1	NR1D1 modulator 35 | Rev-erbA confirm 45 | RORg DNA counter inactive
Cc1ccc(S(=O)(=O)N2CCCC2C(=O)N2CCc3ccccc3C2)cc1C (stereo not drawn)	none (no result: aDG glyco up, HNF4A DNA FP, CSN deneddyl inh)
CCCN1C(=O)/C(=C\C=C2/Sc3ccccc3N2CCO)SC1=S	none
CN1C2=N[C@@H](c3ccccc3)CC(=O)N2/C(=C\c2ccccc2)[C@H]1c1ccccc1	none (no result: aDG glyco up, HNF4A DNA FP, CSN deneddyl inh)
COC(=O)C1CN(C2CCCC2)CCS(=O)(=O)N1Cc1ccc(OC)cc1 (stereo not drawn)	none (no result: aDG glyco up, HNF4A DNA FP, CSN deneddyl inh)
CCn1c2ccccc2c2cc(NC(=O)CSc3nnc(-c4cccc(Cl)c4)o3)ccc21	NR1D1 modulator 32 | Rev-erbA confirm inactive
CCOc1ccc2nc(N/C(N)=N/C(=S)Nc3cccc(OC)c3)nc(C)c2c1	NR1D1 modulator 32 | Rev-erbA confirm inactive
CCC(=O)c1cn(CC(=O)Nc2ccccc2Cl)c2ccccc12	NR1D1 modulator 80 | Rev-erbA confirm 44 | RORg DNA counter inactive
Cc1cc(Br)ccc1NC(=O)c1sc2ncnc(N3CCN(c4ccccn4)CC3)c2c1C	NR1D1 modulator 69 | Rev-erbA confirm inactive
COc1ccc(C(N)c2csc(Nc3cc(Oc4ccccc4)ncn3)n2)cc1 (stereo not drawn)	none
Clc1ccc(C2=NCCN2)cc1	none
CC(C)CNC(=O)OCc1cn(Cc2cc(F)cc(F)c2)nn1	none (no result: aDG glyco up, HNF4A DNA FP, CSN deneddyl inh)
O=C(COC(=O)c1ccc2ccccc2c1)Nc1ncc(C(F)(F)F)cc1Cl	NR1D1 modulator 34 | Rev-erbA confirm inactive
COc1nc(-c2ccc(Cl)cc2)ccc1-c1noc(-c2ccco2)n1	NR1D1 modulator 31 | Rev-erbA confirm inactive
COC(=O)[C@@]12C[C@@H](CC(=O)N3CCCC3)C(=O)N(Cc3ccco3)C1=CCC(C)(C)C2	none
FC(F)(F)c1ccccc1NC(=S)OC1CCC12CCC(c1ccccc1)CC2 (stereo not drawn)	none (no result: aDG glyco up, HNF4A DNA FP, CSN deneddyl inh)
O=C(O)c1ccc(-c2sc(Nc3ccccc3)n[n+]2-c2ccc(F)cc2)cc1	none (no result: NR1D1 modulator)
Cc1cc(C)cc(C(=O)NC(=S)Nc2ccc(-c3cc4ccccc4oc3=O)cc2)c1	NR1D1 modulator 70 | Rev-erbA confirm 36
